TRAIL sens C8: sensitizes caspase-8 expressing cells to TRAIL; NB7+C8 cells + TRAIL, ATPlite viability luminescence; inhibition (viability loss, TRAIL sensitization), % at 10 µM; hit rate 1% among 360,000;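 active means compounds causing at least 50% loss of cell viability in the single-dose screen, relative to plate controls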
STAT3 act-1: activators of IL-6 induced STAT3 signaling | U3A cells, IL-6 STAT3-luciferase reporter, luminescence; 100% = signal with IL-6 EC80 alone | activation (% of control), % at 5.6 µM | hit rate 0.91% among 190,000 | AID 871;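 active means activation above the screen-wide mean of compound activation plus 3 SD, cut at about 130% in these data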
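system = STAT3-luciferase reporter U3A cells | reagent = IL-6 stimulus at 33 ng/mL final | timing = 1 h compound pre-exposure, 6 h IL-6 stimulation, 37 °C | measured by = luminescence | evaluation = % activation versus median of IL-6-stimulated wells | control set = IL-6-only wells as 100% reference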
STAT3 blocker: STAT3 signaling inhibition | hit rate 0.89% among 190,000 | inhibition, % at 5.5 µM | U3A cells, IL-6 STAT3-luciferase reporter, luminescence; host cell line lacks STAT1 | AID 862;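 active means inhibition above the mean inhibition across all screened compounds plus 3 SD, cut at about 44% in these data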
STAT1 inh: reduces IFN-gamma driven STAT1 reporter signal | NIH 3T3 STAT1-luciferase reporter, luminescence | inhibition, % at 5.5 µM | hit rate 0.35% among 200,000 | AID 920;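 active means inhibition above a set limit, the mean inhibition across all tested compounds plus 3 SD, cut at about 34% in these data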
PPC-1+TRAIL kill: kills PPC-1 cancer cells in the presence of TRAIL; PPC-1 cells + TRAIL, ATPLite viability luminescence; hit rate 0.41% among 220,000; cell killing (% activity), % at 4 µM or 5 µM;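 active means cell killing above 50% in the first pass at 4 µM, then a duplicate retest at 5 µM averaging 50% or more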
STAT3 act-2: STAT3 activation, confirmation assay; shares compounds with STAT3 act-1; AID 1267; U3A STAT3-luciferase reporter, IL-6 potentiation, luminescence; U3A cells lack STAT1; 100 means same as IL-6 alone; hit rate 64% among 1,200; potentiation (% of control), % at 5.7 µM;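 active means percent activation of the STAT3 luciferase reporter above a set limit taken from the earlier primary screen, cut at about 130% in these data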
NFkB act 2: NF-kappaB activation in STAT3 activator counter-screen; human cells, NF-kappaB reporter activation; AID 1309; shares compounds with STAT3 act-1; activation (% of control), % at 5.7 µM; hit rate 11% among 1,200; in the data active means activation above about 120%;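 further: reporter induced by TNF-alpha stimulation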
STAT1 act STAT3c: STAT1 activation in STAT3 activator counter-screen | shares compounds with STAT3 act-1 | hit rate 13% among 1,200 | activation (% of control), % at 5.7 µM | AID 1318 | NIH 3T3 STAT1-luciferase reporter, IFN-gamma, luminescence;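 active means activation above the solvent-only control well mean plus 3 SD, set per screening run, cut at about 120% in these data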
Hits are given with their value. This is a sample that favours compounds with a hit; in the whole collection about 1.8% have one here.

Screening O=S(=O)(Nc1nc2ccccc2s1)c1ccc(Br)s1 returned TRAIL sens C8 inactive, STAT3 act-1 142, STAT3 blocker inactive, STAT1 inh inactive, PPC-1+TRAIL kill inactive, STAT3 act-2 134, NFkB act 2 inactive and STAT1 act STAT3c inactive.
CCN(C(=O)COC(=O)C1=COCCO1)c1c(N)n(Cc2ccccc2)c(=O)[nH]c1=O was read as TRAIL sens C8 inactive.
Cc1nc2ccc(Br)cn2c1C(=O)N/N=C\c1ccccc1[N+](=O)[O-] was read as TRAIL sens C8 inactive, STAT3 act-1 148, STAT3 blocker inactive, STAT1 inh inactive, PPC-1+TRAIL kill inactive, STAT3 act-2 inactive, NFkB act 2 inactive and STAT1 act STAT3c inactive.
For CC(=O)Nc1ccc(S(=O)(=O)Nc2nc3ccccc3nc2N2CCc3ccccc3C2)cc1 the results were TRAIL sens C8 inactive, STAT3 act-1 137, STAT3 blocker inactive, STAT1 inh inactive, PPC-1+TRAIL kill inactive, STAT3 act-2 140, NFkB act 2 inactive and STAT1 act STAT3c inactive.
CCCCCCN1C[C@H](n2cc(COC(=O)c3ccccc3)nn2)[C@@H](O)C[C@@H]1c1ccc(C)cc1 was read as TRAIL sens C8 inactive.
Screening CCC(=O)Oc1oc(-c2ccccc2)nc1C=Nc1ccccc1OC returned TRAIL sens C8 inactive, STAT3 act-1 144, STAT3 blocker inactive, STAT1 inh inactive, PPC-1+TRAIL kill inactive, STAT3 act-2 inactive, NFkB act 2 inactive and STAT1 act STAT3c inactive.
Screening COc1cc2ccccc2cc1C(=O)NC(=S)Nc1cccc(C(=O)O)c1C returned TRAIL sens C8 inactive and PPC-1+TRAIL kill inactive.
For COc1ccccc1-c1nnc2n1N=C(c1ccc(O)c(O)c1)CS2 the results were TRAIL sens C8 inactive, STAT3 act-1 136.1, STAT3 blocker inactive, STAT1 inh inactive, PPC-1+TRAIL kill inactive, STAT3 act-2 inactive, NFkB act 2 160.2 and STAT1 act STAT3c 125.2.
`Cc1c(Cl)cccc1NC(=S)N(Cc1cccs1)C1CCCC1` gave TRAIL sens C8 inactive, STAT3 act-1 inactive, STAT3 blocker inactive, STAT1 inh inactive and PPC-1+TRAIL kill inactive.
For Cc1ccccc1/C=C\c1nc2ccccc2c(=O)[nH]1 the results were TRAIL sens C8 inactive, STAT3 act-1 inactive, STAT3 blocker inactive, STAT1 inh inactive and PPC-1+TRAIL kill inactive.
Screening COc1ccccc1-n1c(-c2ccccc2)c[nH]c1=S returned TRAIL sens C8 inactive, STAT3 act-1 inactive, STAT3 blocker inactive, STAT1 inh inactive and PPC-1+TRAIL kill inactive.
For Cc1ccc(NS(=O)(=O)c2cccc(C(=O)Nc3c(C)n(C)n(-c4ccccc4)c3=O)c2)cc1 the results were PPC-1+TRAIL kill inactive.
Cn1cnc([N+](=O)[O-])c1Oc1ccc2ccccc2c1 was read as TRAIL sens C8 inactive, STAT3 act-1 139, STAT3 blocker inactive, STAT1 inh inactive, PPC-1+TRAIL kill inactive, STAT3 act-2 133, NFkB act 2 inactive and STAT1 act STAT3c inactive.
`CCOC(=O)Cc1cc(-c2ccccc2)nc2ccc3ccccc3c12` gave TRAIL sens C8 inactive, STAT3 act-1 136.0, STAT3 blocker inactive, STAT1 inh inactive, PPC-1+TRAIL kill inactive, STAT3 act-2 inactive, NFkB act 2 inactive and STAT1 act STAT3c inactive.
For Cc1ccsc1C(=O)NNC(=O)CCN1CCN(c2ccccc2)CC1 the results were TRAIL sens C8 inactive.
For Cc1c(Cc2ccccc2)c(=O)oc2cc(OC(C)C(=O)NCC3CCC(C(=O)O)CC3)c(Cl)cc12 (stereo not given) the results were TRAIL sens C8 inactive.
`CCOc1ccc(N=C2SC(C(=O)Nc3ccccc3C#N)C(N)=C2C(=O)Nc2ccc(Cl)cc2)cc1` (stereo not given) gave TRAIL sens C8 inactive, STAT3 act-1 inactive, STAT3 blocker inactive, STAT1 inh inactive and PPC-1+TRAIL kill inactive.
`O=c1[nH]c(-c2ccncc2)nc2ccccc12` gave TRAIL sens C8 inactive, STAT3 act-1 inactive, STAT3 blocker inactive, STAT1 inh inactive and PPC-1+TRAIL kill inactive.
`Cc1cc(Nc2ccccc2)n(C(=O)c2ccc(Cl)cc2)n1` gave TRAIL sens C8 inactive, STAT3 act-1 140, STAT3 blocker inactive, STAT1 inh inactive, PPC-1+TRAIL kill inactive, STAT3 act-2 inactive, NFkB act 2 inactive and STAT1 act STAT3c 133.
Screening COC(=O)c1ccc(CNC(=O)CSC(C)C(=O)Nc2cc(C)on2)cc1 (stereo not given) returned TRAIL sens C8 inactive.
COc1ccccc1NC(=O)c1[nH]c(C)c(C(C)=O)c1C was read as TRAIL sens C8 inactive, STAT3 act-1 162, STAT3 blocker inactive, STAT1 inh inactive, PPC-1+TRAIL kill inactive, STAT3 act-2 158, NFkB act 2 inactive and STAT1 act STAT3c inactive.
For Cc1nn(CCC(=O)NNC(=S)Nc2ccc([N+](=O)[O-])cc2)c(C)c1[N+](=O)[O-] the results were TRAIL sens C8 inactive, STAT3 act-1 140, STAT3 blocker inactive, STAT1 inh inactive, PPC-1+TRAIL kill inactive, STAT3 act-2 136, NFkB act 2 inactive and STAT1 act STAT3c inactive.
Cc1ccc(-c2nc3ccccc3s2)cc1S(=O)(=O)N1CCCC1 was read as TRAIL sens C8 inactive, STAT3 act-1 inactive, STAT3 blocker inactive, STAT1 inh inactive and PPC-1+TRAIL kill inactive.
`O=C1c2ccccc2C(=O)N1CC1c2ccccc2CCN1C(=O)C1CCCCC1` (stereo not given) gave TRAIL sens C8 inactive, STAT3 act-1 inactive, STAT3 blocker inactive, STAT1 inh inactive and PPC-1+TRAIL kill inactive.
For CC1CCC2C(=O)N(c3cc(Cl)ccc3OC(=O)c3ccco3)C(=O)C2C1 (stereo not given) the results were TRAIL sens C8 inactive.
Screening O=C(CC1C[C@H](C(=O)N2CCCCC2)[C@@]2(CCc3ccccc3)c3[nH]c4ccccc4c3CCN2C1=O)NCCC1=CCCCC1 (stereo not given in full) returned TRAIL sens C8 inactive.
`CCn1c(=NC(=O)c2ccco2)sc2cccc(F)c21` gave TRAIL sens C8 inactive, STAT3 act-1 144, STAT3 blocker inactive, STAT1 inh inactive, PPC-1+TRAIL kill inactive, STAT3 act-2 inactive, NFkB act 2 inactive and STAT1 act STAT3c 125.
For COC(=O)c1ccc(CNC(=O)COC(=O)c2cccs2)cc1 the results were TRAIL sens C8 inactive.
For COC(=O)c1c(NC(=O)CN2CCN(c3ccccc3OC)CC2)c2cc(C)ccc2n1C the results were TRAIL sens C8 inactive, STAT3 act-1 143, STAT3 blocker inactive, STAT1 inh inactive, PPC-1+TRAIL kill inactive, STAT3 act-2 135, NFkB act 2 inactive and STAT1 act STAT3c inactive.
C(=NN=C(NN=Cc1cccs1)NN=Cc1cccs1)c1cccs1 was read as TRAIL sens C8 inactive.
For Cc1ccc(-c2nc3ccccc3n2C(C)C(=O)NC(C)(C)C)cc1 (stereo not given) the results were TRAIL sens C8 inactive.

Screens from PubChem BioAssay.
